Data on 1 compound can be found in ChEMBL document CHEMBL1687827, “Profiling the Aspergillus fumigatus proteome in response to caspofungin” (2011).

Structures are written as SMILES. Active and inactive are the calls of the source. No cut-off for these calls is given here.

The test system of assay [1] is Aspergillus fumigatus. The assay can be described thus: Induction of change in isocitrate dehydrogenase Idp1, putative protein level in iTRAQ-116 labelled secreted fraction of drug-susceptible Aspergillus fumigatus KU80 delta-akuB at 0.12 ug/ml after 48 hrs in YPD medium by MS (MS/MS) analysis relative to control. Type of assay: functional. Put shortly:
(§1)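 Conidia (1 × 10⁵/ml) grown in YPD, 37°C, 225 rpm, ± 0.12 μg/ml caspofungin; filtrate taken as secreted fraction, French-press lysate 5,000 × g pellet as cell wall/plasma membrane. Trypsin digests 8-plex iTRAQ-labelled (drug-free channels as references), pooled, 2D-chromatography, MS/MS. Median-normalized; protein ratio = median of unique-peptide ratios, log2 normalized.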

The test system of assay [2] is Aspergillus fumigatus. The assay can be described thus: Induction of change in 60s ribosomal protein yl6 protein level in iTRAQ114 labelled secreted fraction of drug-susceptible Aspergillus fumigatus KU80 delta-akuB at 0.12 ug/ml after 24 hrs in YPD medium by MS (MS/MS) analysis relative to control. It is filed as functional. Put shortly:
(§2)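 Conidia at 1 × 10⁵/ml grown shaking at 37°C in YPD with or without 0.12 μg/ml caspofungin; mycelia filtered at 24 or 48 h. Secreted fraction taken from the filtrate; cell wall/plasma membrane pellet recovered after French-press lysis and a 5,000 × g spin. Proteins trypsin-digested and iTRAQ-labelled, drug vs no-drug channels at each time, then 2D LC-MS/MS. Protein ratio is the median of ratios from uniquely assigned peptides after median normalization.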

Assay [3] deals with Aspergillus fumigatus. Put plainly: Induction of change in ribosomal protein L35, putative protein level in iTRAQ114 labelled secreted fraction of drug-susceptible Aspergillus fumigatus KU80 delta-akuB at 0.12 ug/ml after 24 hrs in YPD medium by MS (MS/MS) analysis relative to control. It is filed as functional. Put shortly: as §1
In assay [4] the test system is Aspergillus fumigatus. Put plainly: Induction of change in 60s ribosomal protein l21 protein level in iTRAQ114 labelled secreted fraction of drug-susceptible Aspergillus fumigatus KU80 delta-akuB at 0.12 ug/ml after 24 hrs in YPD medium by MS (MS/MS) analysis relative to control. It is filed as functional. Put shortly: as §2
For assay [5], the system named is Aspergillus fumigatus. The assay can be described thus: Induction of change in choline oxidase (CodA), putative protein level in iTRAQ-116 labelled secreted fraction of drug-susceptible Aspergillus fumigatus KU80 delta-akuB at 0.12 ug/ml after 48 hrs in YPD medium by MS (MS/MS) analysis relative to control. Type of assay: functional. Put shortly: as §2
For assay [6], the system named is Aspergillus fumigatus. The assay can be described thus: Induction of change in Mn superoxide dismutase MnSOD protein level in iTRAQ114 labelled cell wall fraction of drug-susceptible Aspergillus fumigatus KU80 delta-akuB at 0.12 ug/ml after 24 hrs in YPD medium by MS (MS/MS) analysis relative to control. Type of assay: functional. Put shortly: as §2
Assay [7] has as its system Aspergillus fumigatus. Put plainly: Induction of change in L-PSP endoribonuclease family protein (Hmf1), putative gene expression in drug-susceptible Aspergillus fumigatus KU80 delta-akuB at 0.12 ug/ml after 48 hrs in YPD medium by microarray analysis relative to control. It is filed as functional. Put shortly: (§3)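 Mycelia grown in YPD ± 0.12 μg/ml caspofungin (1 × 10⁵ conidia/ml, 37°C, shaking) and harvested at 24 or 48 h. Total RNA extracted, DNase-treated and quality-checked; 2 μg labelled per TIGR SOP M007 and hybridized to whole-genome arrays. Three independent experiments with dye flip (6 replicates); drug vs untreated fold change.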

The subject of assay [8] is Aspergillus fumigatus. Put plainly: Induction of change in 60s ribosomal protein L24, putative gene expression in drug-susceptible Aspergillus fumigatus KU80 delta-akuB at 0.12 ug/ml after 24 hrs in YPD medium by microarray analysis relative to control. Type of assay: functional. Put shortly: as §3
For assay [9], the system named is Aspergillus fumigatus. Put plainly: Induction of change in 60s ribosomal protein l2 gene expression in drug-susceptible Aspergillus fumigatus KU80 delta-akuB at 0.12 ug/ml after 24 hrs in YPD medium by microarray analysis relative to control. It is filed as functional. Put shortly: as §3
In assay [10] the test system is Aspergillus fumigatus. Put plainly: Induction of change in Plasma membrane H-ATPase Pma1 protein level in iTRAQ114 labelled cell wall fraction of drug-resistant Aspergillus fumigatus EMFR-S678P at 0.12 ug/ml after 24 hrs in YPD medium by MS (MS/MS) analysis relative to control. It is filed as functional. Put shortly: (§4)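 Conidia at 1 × 10⁵/ml were grown at 37°C, shaking at 225 rpm, in YPD with or without 0.12 μg/ml caspofungin for 24 or 48 h. The culture filtrate was kept as the secreted fraction. Mycelia were lysed by French press in HEPES/glycerol/EDTA/PMSF/DTT buffer, and the 5,000 × g pellet was washed to give CW/PM. Proteins were reduced, alkylated and trypsin-digested at 37°C overnight, then iTRAQ-labelled and run by 2D LC-MS/MS. Ratios are the median of unique-peptide ratios, median-normalized, versus the no-drug control.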

Assay [11] relates to Aspergillus fumigatus. Put plainly: Induction of change in Ribosomal protein S5 protein level in iTRAQ114 labelled cell wall fraction of drug-resistant Aspergillus fumigatus EMFR-S678P at 0.12 ug/ml after 24 hrs in YPD medium by MS (MS/MS) analysis relative to control. It is filed as functional, organism-based. Put shortly:
as §4

Assay [12] deals with Aspergillus fumigatus. The assay can be described thus: Antifungal activity against drug-resistant Aspergillus fumigatus EMFR-S678P assessed as reduction in colony size at 0.12 ug/ml. Type of assay: functional, organism-based.
Assay [13] concerns Aspergillus fumigatus. Put plainly: Induction of change in glucosamine-fructose-6-phosphate aminotransferase protein level in iTRAQ-118 labelled cell wall fraction of drug-resistant Aspergillus fumigatus EMFR-S678P at 0.12 ug/ml after 24 hrs in YPD medium by MS (MS/MS) analysis relative to control. Type of assay: functional, organism-based. Put shortly: as §4
Assay [14] deals with Aspergillus fumigatus. Put plainly: Induction of change in nuclear transport factor NTF-2, putative protein level in iTRAQ-116 labelled secreted fraction of drug-resistant Aspergillus fumigatus EMFR-S678P at 0.12 ug/ml after 48 hrs in YPD medium by MS (MS/MS) analysis relative to control. Type of assay: functional. Put shortly: as §4
Assay [15] has as its system Aspergillus fumigatus. The assay can be described thus: Induction of change in antigenic mitochondrial protein HSP60, putative protein level in iTRAQ-116 labelled secreted fraction of drug-resistant Aspergillus fumigatus EMFR-S678P at 0.12 ug/ml after 48 hrs in YPD medium by MS (MS/MS) analysis relative to control. It is filed as functional. Put shortly:
as §4

In assay [16] the test system is Aspergillus fumigatus. The assay can be described thus: Induction of change in ribosomal protein L26 protein level in iTRAQ-116 labelled secreted fraction of drug-resistant Aspergillus fumigatus EMFR-S678P at 0.12 ug/ml after 48 hrs in YPD medium by MS (MS/MS) analysis relative to control. Type of assay: functional, organism-based. Put shortly:
as §4

The test system of assay [17] is Aspergillus fumigatus. Put plainly: Induction of change in extracellular conserved serine-rich protein level in iTRAQ-116 labelled secreted fraction of drug-resistant Aspergillus fumigatus EMFR-S678P at 0.12 ug/ml after 48 hrs in YPD medium by MS (MS/MS) analysis relative to control. Type of assay: functional. Put shortly: as §4
Assay [18] relates to Aspergillus fumigatus. The assay can be described thus: Induction of change in 40S ribosomal protein S3Ae protein level in iTRAQ114 labelled cell wall fraction of drug-susceptible Aspergillus fumigatus KU80 delta-akuB at 0.12 ug/ml after 24 hrs in YPD medium by MS (MS/MS) analysis relative to control. It is filed as functional. Put shortly: as §2
For assay [19], the system named is Aspergillus fumigatus. The assay can be described thus: Induction of change in isocitrate dehydrogenase Idp1, putative protein level in iTRAQ-118 labelled cell wall fraction of drug-susceptible Aspergillus fumigatus KU80 delta-akuB at 0.12 ug/ml after 24 hrs in YPD medium by MS (MS/MS) analysis relative to control. It is filed as functional. Put shortly: as §1

As for `CC[C@H](C)C[C@H](C)CCCCCCCCC(=O)N[C@H]1C[C@@H](O)[C@@H](NCCN)NC(=O)[C@@H]2[C@@H](O)CCN2C(=O)[C@H]([C@H](O)CCN)NC(=O)[C@H]([C@H](O)[C@@H](O)c2ccc(O)cc2)NC(=O)[C@@H]2C[C@@H](O)CN2C(=O)[C@H]([C@@H](C)O)NC1=O` [CASPOFUNGIN], the “fold change (FC)” value in the assay on Aspergillus fumigatus [1] is -6.1; in the assay with Aspergillus fumigatus [2] it was 1.1; in the assay with Aspergillus fumigatus [3], 1.4; with Aspergillus fumigatus [4], -1; in the assay with Aspergillus fumigatus [5] it was -2; with Aspergillus fumigatus [6], -1.2. Moreover, the “fold change (FC)” value was -2.3 in the assay on Aspergillus fumigatus [7]; 3.5 in the assay with Aspergillus fumigatus [8]; 3.9 in the assay with Aspergillus fumigatus [9]; -1.15 in the assay with Aspergillus fumigatus [10]; 1.07 in the assay with Aspergillus fumigatus [14]; -1.15 in the assay on Aspergillus fumigatus [15]. The “fold change (FC)” value in the assay with Aspergillus fumigatus [17] is listed as -1.07; in the assay on Aspergillus fumigatus [18] it was 2.3; in the assay on Aspergillus fumigatus [19] it was -2.1. In addition, the outcome in the assay with Aspergillus fumigatus [11], in the assay on Aspergillus fumigatus [13] and in the assay with Aspergillus fumigatus [16] was inactive. Further, the outcome in the assay with Aspergillus fumigatus [12] was Active.
